Experimental data: ChEMBL document CHEMBL5352453, “Hit-to-lead optimization of a 2-aminobenzimidazole series as new candidates for chagas disease” (Eur J Med Chem, 2023)
pIC50: −log10 of the molar value.

Tests used:
Trypanosoma cruzi [1] = test: Antitrypanosomal activity against intracellular Trypanosoma cruzi amastigote infected primary peritoneal mouse macrophages assessed as reduction in amastigote population; assay type: functional; design: concentration or dose not given beside the values
In short: (§1)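 High-content imaging of primary mouse macrophages infected with T. cruzi. Counts both amastigotes per cell and percentage of infected cells. 96 h exposure, with maximal activity scored at 10 µM. IC50 and IC90 against intracellular amastigotes taken from the same 96 h incubation.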

Trypanosoma cruzi [2] = test: Antitrypanosomal activity against intracellular Trypanosoma cruzi amastigote infected primary peritoneal mouse macrophages assessed as reduction in infection rate; assay type: functional; in short: as §1
Trypanosoma cruzi [3] = test: Antitrypanosomal activity against intracellular Trypanosoma cruzi amastigote infected primary peritoneal mouse macrophages assessed as reduction in amastigote population measured after 96 hrs; assay type: functional, organism-based; details: for pIC50: 96 h; for IC90: time 96 hrs; in short: as §1
Trypanosoma cruzi [4] = test: Antitrypanosomal activity against intracellular Trypanosoma cruzi amastigote infected mouse 3T3 cells assessed as reduction in amastigote population measured after 48 hrs
[5] = Metabolic stability in CD1 mouse liver microsomes assessed as intrinsic clearance measured upto 60 mins by LC-MS/MS analysis; assay type: ADME; details: read-out: CLH
In short: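 CD1 mouse liver microsomes at 0.25 mg/mL, compound at 0.5 µM, pH 7.4, 37 °C, started with NADPH. Sampled at 0, 5, 10, 20, 30 and 60 min and quenched with acetonitrile:methanol containing tolbutamide. Measured by LC-MS/MS; CLint (k × 1000/0.25, µL/min/mg) derived by non-linear regression of % remaining over time.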

[6] = Selectivity index, ratio of CC50 for cytotoxicity against human MRC5 cells to EC50 for Trypanosoma cruzi Tulahuen CL2 amastigotes expressing beta galactosidase infected in human MRC5 cells; assay type: toxicity, cell-based; details: read-out: Selectivity Index
In short: (§2)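 T. cruzi Tulahuen CL2 β-galactosidase strain grown in MRC-5 cells (MEM, 5% heat-inactivated FCS, 37 °C, 5% CO2). MRC-5 cells (4 x 10^3/well) plus parasites (4 x 10^4/well) exposed 7 days to 4-fold dilutions from 64 µM down; final DMSO <1%. CPRG with Nonidet added, absorbance at 540 nm after 4 h. IC50 calculated against untreated-infected (100%) and non-infected (0%) controls. SI = MRC-5 CC50/IC50.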

Trypanosoma cruzi [7] = test: Antitrypanosomal activity against Trypanosoma cruzi Tulahuen CL2 amastigotes expressing beta galactosidase infected in human MRC5 cells assessed as reduction in parasite burden using chlorophenol red beta-D-galactopyranoside as substrate and measured after 7 days by spectrophotometric analysis; assay type: functional, organism-based; details: Tulahuen CL2, MRC5, 168 h; in short: as §2
[8] = Kinetic solubility of the compound at pH 2 PBS buffer measured after 24 hrs shaken by LC-MS/MS analysis; assay type: physicochemical; details: read-out: Kinetic_solubility
In short: (§3)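 Compounds from 10 mM DMSO stocks diluted in PBS pH 7.4 or pH 2.0 to 250 µM final, 2.5% DMSO, in duplicate. Shaken 24 ± 1 h at 200 rpm, room temperature, then centrifuged to remove precipitate. Supernatant quantified by LC-MS/MS against per-compound calibration at 1–50 µM.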

[9] = Kinetic solubility of the compound at pH 7.4 PBS buffer measured after 24 hrs shaken by LC-MS/MS analysis; assay type: physicochemical; details: read-out: Kinetic_solubility; in short: as §3
[10] = Passive permeability of the compound at 10 uM at pH 6.5 to 7.4 donor portion/acceptor portion by PAPMA assay; assay type: ADME; details: not told, read-out: permeability
In short: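 PAMPA on pre-coated membranes. Donor holds 10 µM compound in PBS pH 6.5; acceptor holds PBS pH 7.4. Incubated 5 h at 37 °C. Donor, acceptor and initial donor samples quenched and quantified by LC-MS/MS to calculate effective permeability (Pe). Run in triplicate.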

[11] = Cytotoxicity against mouse 3T3 cells assessed as reduction in cell viability measured after 24 hrs by colorimetric assay; assay type: toxicity, cell-based; details: NIH3T3 cells
[12] = Cytotoxicity against human MRC5 cells assessed as reduction in cell viability measured after 24 hrs by colorimetric assay; assay type: toxicity, cell-based
[13] = Cytotoxicity against primary peritoneal mouse macrophages assessed as reduction in cell viability measured after 24 hrs by colorimetric assay; assay type: toxicity, cell-based, Peritoneal macrophage
[14] = Cytotoxicity against rat L6 cells assessed as reduction in cell viability measured after 24 hrs by colorimetric assay; assay type: toxicity, cell-based
[15] = Cytotoxicity against human HepG2 cells assessed as reduction in cell viability measured after 24 hrs by colorimetric assay; assay type: toxicity, cell-based
[16] = Drug metabolism in S9 cells assessed as turnover; details: mouse

microsomal CLint [5] [µL/min/mg] | Structure (SMILES) | selectivity ratio [6] | pIC50 (Trypanosoma cruzi [7]) | other results
– | O=C(Cn1ccnc1[N+](=O)[O-])NCc1ccccc1 [BENZNIDAZOLE] | – | – | Activity (Trypanosoma cruzi [1]): 99%; inhibition (INH) (Trypanosoma cruzi [2]): 94%; pIC50 (Trypanosoma cruzi [3]): 5.58; IC90 (Trypanosoma cruzi [3]): 12.6 µM; pIC50 (Trypanosoma cruzi [4]): 5.59
– | CC[C@@H]([C@H](C)O)n1ncn(-c2ccc(N3CCN(c4ccc(OC[C@@H]5CO[C@@](Cn6cncn6)(c6ccc(F)cc6F)C5)cc4)CC3)cc2)c1=O [POSACONAZOLE] | – | – | Activity (Trypanosoma cruzi [1]): 100%; inhibition (INH) (Trypanosoma cruzi [2]): 98%; pIC50 (Trypanosoma cruzi [3]): 9.00; IC90 (Trypanosoma cruzi [3]): 0.002 µM; pIC50 (Trypanosoma cruzi [4]): 8.70
25 | N#Cc1ccc2nc(NC(=O)c3cc(C(F)(F)F)n[nH]3)n(CC(F)(F)F)c2c1 | > 42 | 5.82 | Activity (Trypanosoma cruzi [1]): 99%; inhibition (INH) (Trypanosoma cruzi [2]): 97%; pIC50 (Trypanosoma cruzi [3]): 6.24; IC90 (Trypanosoma cruzi [3]): 0.88 µM; solubility kinetic at 24 h [8]: < 1 µM; solubility kinetic at 24 h [9]: < 1 µM; Papp at 10 µM [10]: 2 ×10⁻⁶ cm/s; CC50 at 24 h [11]: > 40 µM; CC50 at 24 h [12]: > 64 µM; CC50 at 24 h [13]: 25 µM; CC50 at 24 h [14]: 12 µM; CC50 at 24 h [15]: 1.8 µM
413 | CCCn1c(NC(=O)c2ccccn2)nc2cc(F)ccc21 | 7 | 5.96 | metabolised [16]: 66.2%
98 | O=C(Nc1nc2ccc(F)cc2n1CC(F)(F)F)c1cccnc1 | 13 | 5.38 | –
595 | Cc1nc(C)c(C(=O)Nc2nc3ccc(C#N)cc3n2CC(F)(F)F)s1 | 14 | 6.27 | –
164 | CCCn1c(NC(=O)c2cccnc2)nc2cc(F)ccc21 | > 8 | 5.09 | metabolised [16]: 1.91%
23 | CC(C)(C)Cn1c(NC(=O)c2cc(C(F)(F)F)n[nH]2)nc2cc(C#N)cnc21 | 3 | 5.82 | –
77 | Cn1nc(C(=O)Nc2nc3ccc(C#N)cc3n2CC(F)(F)F)cc1C(F)(F)F | 1 | 4.19 | –
383 | Cn1nccc1C(=O)Nc1nc2ccc(C#N)cc2n1CC(F)F | 5 | 5.62 | –
715 | CCCn1c(NC(=O)Cc2ccc(F)cc2)nc2c(F)cccc21 | 1 | < 4.19 | –
170 | COc1ccc(C(=O)Nc2nc3ccc(C#N)cc3n2CC(F)(F)F)cn1 | > 28 | 5.64 | –
236 | N#Cc1ccc2nc(NC(=O)c3ccccn3)n(CC(F)(F)F)c2c1 | > 7 | 5.03 | –
285 | CCCn1c(NC(=O)c2cccc(C(F)(F)F)n2)nc2cccnc21 | > 27 | 5.62 | –
27 | N#Cc1ccc2nc(NC(=O)c3ccnc(C(F)(F)F)c3)n(CC(F)(F)F)c2c1 | > 231 | 6.55 | Activity (Trypanosoma cruzi [1]): 98%; inhibition (INH) (Trypanosoma cruzi [2]): 91%; pIC50 (Trypanosoma cruzi [3]): 6.85; IC90 (Trypanosoma cruzi [3]): 0.31 µM; solubility kinetic at 24 h [8]: < 1 µM; solubility kinetic at 24 h [9]: < 1 µM; Papp at 10 µM [10]: 2.3 ×10⁻⁶ cm/s; CC50 at 24 h [11]: > 40 µM; CC50 at 24 h [12]: > 64 µM; CC50 at 24 h [13]: 4 µM; CC50 at 24 h [14]: 50 µM; CC50 at 24 h [15]: 2.4 µM; pIC50 (Trypanosoma cruzi [4]): 5.88
389 | CCCn1c(NC(=O)Cc2cc(F)ccc2F)nc2cc(F)c(F)cc21 | 52 | 6.24 | –
222 | Cn1nccc1C(=O)Nc1nc2cccnc2n1CC(C)(C)C | 20 | 5.66 | –
28 | Cn1nc(C(F)(F)F)cc1C(=O)Nc1nc2ccc(C#N)cc2n1CC(F)(F)F | 34 | 6.64 | Activity (Trypanosoma cruzi [1]): 99%; inhibition (INH) (Trypanosoma cruzi [2]): 97%; pIC50 (Trypanosoma cruzi [3]): 6.72; IC90 (Trypanosoma cruzi [3]): 0.36 µM; solubility kinetic at 24 h [8]: < 1 µM; solubility kinetic at 24 h [9]: < 1 µM; Papp at 10 µM [10]: 2.4 ×10⁻⁶ cm/s; CC50 at 24 h [11]: > 40 µM; CC50 at 24 h [12]: 8 µM; CC50 at 24 h [13]: 1 µM; CC50 at 24 h [14]: 19 µM; CC50 at 24 h [15]: 1.1 µM; pIC50 (Trypanosoma cruzi [4]): 6.00
1250 | CCCn1c(NC(=O)Cc2ccc(F)cc2)nc2ccc(C(=O)OC)cc21 | 35 | 6.28 | –
18 | N#Cc1ccc2nc(NC(=O)c3ccc(C(F)(F)F)nc3)n(CC(F)(F)F)c2c1 | > 25 | 5.59 | Activity (Trypanosoma cruzi [1]): 99%; inhibition (INH) (Trypanosoma cruzi [2]): 98%; pIC50 (Trypanosoma cruzi [3]): 6.72; IC90 (Trypanosoma cruzi [3]): 0.57 µM; solubility kinetic at 24 h [8]: < 1 µM; solubility kinetic at 24 h [9]: < 1 µM; Papp at 10 µM [10]: 5.4 ×10⁻⁶ cm/s; CC50 at 24 h [11]: > 40 µM; CC50 at 24 h [12]: > 64 µM; CC50 at 24 h [13]: 8 µM; CC50 at 24 h [14]: 18 µM; CC50 at 24 h [15]: 1.1 µM
52.7 | Cn1nccc1C(=O)Nc1nc2cc(-c3ncco3)ccc2n1CC(F)(F)F | 1 | 4.42 | –
25 | Cc1nnn(CC(=O)Nc2nc3ccc(C#N)cc3n2CC(F)(F)F)n1 | > 6 | 4.96 | –
181 | Cc1cc(C(=O)Nc2nc3ccc(C#N)cc3n2CC(F)(F)F)nn1C | 1 | 4.19 | –
265 | CCCn1c(NC(=O)c2ccccn2)nc2cccnc21 | > 8 | 5.08 | –
23 | CC(=O)N1CCC(n2c(NC(=O)c3ccnn3C)nc3ccc(C#N)cc32)CC1 | 1 | 4.19 | –
200 | CCCn1c(NC(=O)c2cccnc2)nc2ccc(C#N)cc21 | > 4 | 4.74 | –
131 | CC(C)(C)Cn1c(NC(=O)c2cccnc2)nc2cc(F)c(F)cc21 | > 80 | 6.10 | –
23 | O=C(Nc1nc2cc(F)ccc2n1C1CCOCC1)c1ccc(C(F)(F)F)nc1 | > 2 | 4.46 | –
1510 | CCCn1c(NC(=O)Cc2ccc(Cl)cc2)nc2cc(F)ccc21 | > 70 | 6.04 | –
154 | Cn1nccc1C(=O)Nc1nc2ccc(C#N)cc2n1CCF | 2 | 5.08 | –

Structure (SMILES) | microsomal CLint [5] [µL/min/mg] | selectivity ratio [6] | pIC50 (Trypanosoma cruzi [7]) | other results
N#Cc1ccc2nc(NC(=O)c3ccn(C4CC4)n3)n(CC(F)(F)F)c2c1 | 299 | > 15 | 5.37 | –
